Laboratory results reported in ChEMBL document CHEMBL5625181, “Exploring the 1,3-benzoxazine chemotype for cannabinoid receptor 2 as a promising anti-cancer therapeutic” (Eur J Med Chem, 2023).
The source made the active and inactive calls. The rule behind the calls is not given here.

Key:
[1] = target: T1, Cannabinoid receptor 2 (Homo sapiens, UniProt P34972); experiment: Displacement of [3H]CP55,940 from human CB2 receptor expressed in CHO cells membrane assessed as residual activity at 0.1 uM by scintillation counting analysis relative to control; format: cell membranes
T1 sequence (P34972 whole entry): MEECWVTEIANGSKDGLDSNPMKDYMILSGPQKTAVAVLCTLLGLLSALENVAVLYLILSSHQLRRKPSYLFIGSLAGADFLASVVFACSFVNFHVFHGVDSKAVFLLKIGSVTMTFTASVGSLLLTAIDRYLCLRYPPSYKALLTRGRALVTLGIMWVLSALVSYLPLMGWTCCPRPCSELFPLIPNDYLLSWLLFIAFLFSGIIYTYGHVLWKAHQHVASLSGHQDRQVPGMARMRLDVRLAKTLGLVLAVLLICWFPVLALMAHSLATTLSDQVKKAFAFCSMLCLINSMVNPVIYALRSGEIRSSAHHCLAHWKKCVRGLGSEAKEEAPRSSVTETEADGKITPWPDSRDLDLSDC
Outline: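 Membranes (2.5 µg) from CHO cells stably expressing human CB2, in 50 mM Tris-HCl, 5 mM MgCl2, 1 mM CaCl2, 2 mg/mL BSA, pH 7.4. Incubated 30 min at 37 °C with 0.8 nM [3H]CP55,940 and 0.1 µM compound (final). Nonspecific binding with 1 µM unlabelled CP55,940. Filtered on PEI-soaked GF/B filters, scintillation counted. Quintuplicate, ≥3 experiments.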

[2] = target: T1, Cannabinoid receptor 2; experiment: Agonist activity at human recombinant Cannabinoid receptor 2 by GTPgammaS binding assay; format: functional
Outline: (§1)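 [35S]GTPγS filtration assay. Membranes (5 µg CB2 or 10 µg/well CB1), permeabilized with equal mass of saponin, preincubated 20 min at room temperature with compound (0-100 μM) in 20 mM HEPES, 100 mM NaCl, 10 mM MgCl2, 10 µM GDP, pH 7.4. Then 0.3 nM [35S]GTPγS for 30 min at 37 °C. Quintuplicate, ≥3 experiments. pEC50 from non-linear fit.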

[3] = target: Cannabinoid receptor 1 (Homo sapiens, UniProt P21554); experiment: Agonist activity at human recombinant Cannabinoid receptor 1 by GTPgammaS binding assay; format: functional; outline: as §1
Chain of Cannabinoid receptor 1 (P21554 whole entry): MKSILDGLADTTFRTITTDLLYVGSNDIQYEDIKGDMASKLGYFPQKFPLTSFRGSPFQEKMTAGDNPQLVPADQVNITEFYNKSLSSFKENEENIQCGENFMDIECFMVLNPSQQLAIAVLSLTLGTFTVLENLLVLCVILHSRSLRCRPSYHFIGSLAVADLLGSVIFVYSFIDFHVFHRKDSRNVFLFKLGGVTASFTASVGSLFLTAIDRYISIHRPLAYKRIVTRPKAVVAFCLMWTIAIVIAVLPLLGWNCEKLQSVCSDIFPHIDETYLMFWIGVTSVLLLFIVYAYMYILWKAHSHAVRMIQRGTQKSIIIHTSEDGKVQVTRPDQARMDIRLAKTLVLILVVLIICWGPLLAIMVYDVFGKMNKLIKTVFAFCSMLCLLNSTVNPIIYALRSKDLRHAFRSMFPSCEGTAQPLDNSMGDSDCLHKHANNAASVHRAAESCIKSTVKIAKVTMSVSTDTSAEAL

[4] = tested on: BT-549; experiment: Antiinflammatory activity in human BT-549 cells assessed as decrease in TNF-alpha level at 10 uM incubated for 48 hrs by ELISA method relative to control; format: functional; set-up: scale not given: the % may be the effect or the level left
Outline: (§2)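 BT549 cells seeded at 1.5 x 10^4/well and treated after 24 h with vehicle or compound at 37 °C for 48 h. TNF-α and IL-6 in supernatant measured by ELISA at 450 nm against a recombinant cytokine standard curve (0-1000 pg/mL). Expressed as % of vehicle. Three independent experiments, each in triplicate.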

[5] = tested on: BT-549; experiment: Antiproliferative activity against human BT-549 cells assessed as inhibition in cell proliferation incubated after 72 hrs by MTT assay; format: functional, cell-based; conditions: dose 0.1-10 µM
Outline: (§3)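 Cells seeded at 1.5 x 10^4/well and incubated overnight; sub-confluent cells treated at 37 °C for 24, 48 or 72 h. MTT added (final 1 mg/mL), 3 h at 37°C in the dark, formazan dissolved in DMSO, read at 590 nm. Expressed as % of vehicle; mean ± SEM of three experiments, each at least in quintuplicate.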

[6] = tested on: BT-549; experiment: Antiinflammatory activity in human BT-549 cells transfected with CNR2 siRNA assessed as decrease in TNF-alpha level at 10 uM incubated for 48 hrs by ELISA method; format: functional, cell-based
Outline: (§4)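 BT549 cells seeded at 1.5 x 10^4 cells/well, transfected with 50 nM CNR2 siRNA or scramble oligo, then treated with vehicle or 10 μM compound at 37 °C for 48 h. TNF-α and IL-6 in supernatant measured by ELISA at 450 nm. Expressed as % of vehicle; mean ± SEM of three experiments in triplicate.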

[7] = tested on: BT-549; experiment: Antiinflammatory activity in human BT-549 cells transfected with CNR2 siRNA assessed as decrease in IL-6 level at 10 uM incubated for 48 hrs by ELISA method; format: functional, cell-based; outline: as §4
[8] = tested on: BT-549; experiment: Antiproliferative activity against human BT-549 cells assessed as inhibition in cell proliferation at 1 to 10 uM incubated after 24 hrs by MTT assay; format: functional, cell-based; conditions: dose 1-10 µM; outline: as §3
[9] = tested on: BT-549; experiment: Inhibition of colony formation in human BT-549 cells assessed as decrease in number of colonies at 10 uM incubated for 14 days by inverted phase contrast microscope relative to control; format: functional; set-up: scale not given: the % may be the effect or the level left; conditions: time 14 day
Outline: (§5)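 BT549 seeded at 1 x 10^3 cells/well and grown at 37 °C for at least 14 days with vehicle or compound. Colonies fixed and stained with 6% glutaraldehyde/0.5% crystal violet for 30 min, then counted by inverted phase-contrast microscopy (10x). Expressed as % of vehicle. Three independent experiments, each at least in triplicate.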

[10] = target: T1, Cannabinoid receptor 2; experiment: Agonist activity at human Cannabinoid receptor 2 in BT-549 cells assessed as downregulation in ERK1/2 phosphorylation level at 10 uM by westernblot analysis; format: functional, cell-based; conditions: filed as agonist, time 5-60 min, TDE = time-dependent effect
Outline: (§6)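 BT549 cells, untransfected or transfected with scramble oligo or CNR2 siRNA, incubated at 37°C with or without 10 μM compound for the indicated periods. Phospho-ERK1/2 measured by Western blot on whole lysates (20-40 µg/lane, SDS-PAGE, PVDF, enhanced chemiluminescence). Values compared with relative vehicle-treated cells.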

[11] = target: T1, Cannabinoid receptor 2; experiment: Agonist activity at human Cannabinoid receptor 2 in BT-549 cells transfected with CNR2 siRNA assessed as downregulation in ERK1/2 phosphorylation level at 10 uM and observed after 5 mins by Western blot analysis relative to control; format: functional, cell-based; outline: as §6
[12] = tested on: MCF-10A; experiment: Cytotoxicity activity against human MCF-10A cells assessed as change in cell proliferation by MTT assay; format: toxicity, cell-based; outline: as §3
[13] = tested on: BT-549; experiment: Antiinflammatory activity in human BT-549 cells assessed as decrease in IL-6 level at 10 uM incubated for 48 hrs by ELISA method relative to control; format: functional; set-up: scale not given: the % may be the effect or the level left; outline: as §2
[14] = target: T1, Cannabinoid receptor 2; experiment: Agonist activity at human Cannabinoid receptor 2 in BT-549 cells assessed as downregulation in ERK1/2 phosphorylation level at 10 uM and observed within 5 min by Western blot analysis relative to control; format: functional, cell-based; outline: as §6
[15] = target: T1, Cannabinoid receptor 2; experiment: Agonist activity at human Cannabinoid receptor 2 in BT-549 cells assessed as change in ERK1/2 phosphorylation level at 10 uM and observed after 10 min by westernblot analysis; format: functional, cell-based; outline: as §6
[16] = tested on: HCC1954; experiment: Antiproliferative activity against human HER2-positive HCC1954 cells assessed as change in cell proliferation by MTT assay; format: functional, cell-based; outline: as §3
[17] = tested on: BT-549; experiment: Antiproliferative activity against human BT-549 cells transfected with CNR2 siRNA assessed as inhibition of cell proliferation at 10 uM incubated after 24 hrs by MTT assay; format: functional, cell-based
Outline: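 BT549 cells transfected with 50 nM CNR2 siRNA or scramble control by lipofection. After 24 h, treated with vehicle or 10 µM compound for a further 24 h. Viability by MTT (1 mg/mL, 3 h, 37°C, 590 nm).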

[18] = tested on: MDA-MB-231; experiment: Antiproliferative activity against human triple negative MDA-MB-231 cells assessed as change in cell proliferation by MTT assay; format: functional, cell-based; outline: as §3
[19] = target: T1, Cannabinoid receptor 2; experiment: Agonist activity at human recombinant Cannabinoid receptor 2 assessed as stimulation of GTPgammaS binding at 1 uM by GTPgammaS binding assay relative to control; format: functional
Outline: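 CB2 membranes (ChemiSCREEN) at 5 µg, permeabilised with an equal mass of saponin. Pre-incubated with ligand for 20 min at RT in 20 mM HEPES, 100 mM NaCl, 10 mM MgCl2, pH 7.4, with 10 µM GDP. Then 0.3 nM [35S]GTPγS for 30 min at 37 °C. Stopped with ice-cold phosphate buffer, filtered on PEI-soaked GF/B, scintillation counted. Quintuplicates, ≥3 experiments.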

[20] = tested on: BT-549; experiment: Inhibition of colony formation in human BT-549 cells assessed as decrease in number of colonies at 0.1 uM incubated for 14 days by inverted phase contrast microscope relative to control; format: functional, cell-based; conditions: time 14.0 day; outline: as §5
[21] = tested on: BT-549; experiment: Antiproliferative activity against human BT-549 cells transfected with CNR2 siRNA assessed as inhibition of cell proliferation at 0.1 uM incubated after 24 hrs by MTT assay; format: functional, cell-based
Outline: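 BT549 transfected with 50 nM CNR2 siRNA or scramble oligo (Lipofectamine RNAiMAX). After 24 h, treated for a further 24 h. Viability by MTT: 1 mg/mL final for 3 h at 37 °C, formazan dissolved in DMSO, absorbance read at 590 nm.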

[22] = tested on: BT-549; experiment: Antiproliferative activity against human BT-549 cells assessed as decrease in cell proliferation at 0.1 uM by MTT assay; format: functional, cell-based
Outline: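 BT549 in RPMI-1640 with 10% FBS and insulin, seeded at 1.5 x 10^4/well overnight. Sub-confluent cells treated at 37 °C. MTT added at 1 mg/mL final for 3 h at 37 °C in the dark, formazan dissolved in DMSO, absorbance read at 590 nm. Expressed as % of vehicle.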

Row | SMILES | Activity [1] [%] | EC50 ([2]; read-out: pEC50 (converted)) [nM] | EC50 ([3]; read-out: pEC50 (converted)) [nM] | other results
1 | O=C1c2ccc(OS(=O)(=O)c3ccc4c(c3)OCCO4)cc2OC2(CCOCC2)N1Cc1ccccc1 | < 80 | – | – | –
2 | Cc1ccc(S(=O)(=O)Oc2ccc3c(c2)OC(C)(C)N(Cc2ccc(F)cc2)C3=O)cc1 | < 80 | 195 | > 10000 | –
3 | O=C1NC2(CCCCC2)Oc2cc(OS(=O)(=O)c3ccccc3[N+](=O)[O-])ccc21 | < 80 | 2140 | > 10000 | –
4 | O=C1c2ccc(OS(=O)(=O)Cc3ccccc3)cc2OC2(CCCCC2)N1Cc1ccccc1 | < 80 | 759 | > 10000 | –
5 | O=C1c2ccc(OS(=O)(=O)c3ccc([N+](=O)[O-])cc3)cc2OC2(CCOCC2)N1Cc1ccccc1 | < 80 | – | – | –
6 | CN1C(=O)c2ccc(OS(=O)(=O)c3cccc4ccccc34)cc2OC1(C)C | < 80 | 2950 | 7240 | –
7 | COc1cccc(COc2ccc3c(c2)OC(C)(C)N(Cc2ccc(F)cc2)C3=O)c1 | < 80 | – | – | pEC50 [2]: inactive
8 | N#Cc1ccc(CN2C(=O)c3ccc(OCc4ccc(OC(F)(F)F)cc4)cc3OC23CCCCC3)cc1 | < 80 | – | – | pEC50 [2]: inactive
9 | COc1cccc(COc2ccc3c(c2)OC(C)(C)N(Cc2ccc(C(C)C)cc2)C3=O)c1 | < 80 | – | – | pEC50 [2]: inactive
10 | Cn1cnc(S(=O)(=O)Oc2ccc3c(c2)OC2(CCCCC2)N(Cc2ccccc2)C3=O)c1 | < 80 | 1000 | > 10000 | –
11 | CC(C)(C)C(=O)COc1ccc2c(c1)OC(C)(C)N(Cc1ccccc1)C2=O | < 80 | – | – | pEC50 [2]: inactive
12 | O=C1c2ccc(OS(=O)(=O)c3cccs3)cc2OC2(CCCCC2)N1Cc1ccccc1 | < 80 | – | > 10000 | Activity [4]: <=50%; inhibition [5]: Dose-Dependent Effect; Activity [6]: inactive; Activity [7]: inactive; inhibition [8]: Active; Activity [9]: 75.4%; Activity [10]: Tde; Activity [11]: inactive; Activity [12]: Non-Toxic; Activity [13]: <=70%; Activity [14]: 30%; EC50 ([2]; read-out: EC50): 110 nM; Activity [15]: inactive; Activity [16]: Active; Activity [17]: inactive; Activity [18]: Active; EC50 ([3]; read-out: EC50): > 10000 nM
13 | COc1cccc(S(=O)(=O)Oc2ccc3c(c2)OC2(CCCCC2)N(Cc2ccc(C(C)C)cc2)C3=O)c1 | < 80 | – | – | –
14 | CN(C)C(=O)CN1C(=O)c2ccc(OS(=O)(=O)c3ccc(Br)cc3)cc2OC1(C)C | < 80 | – | – | –
15 | N#Cc1cccc(S(=O)(=O)Oc2ccc3c(c2)OC2(CCCCC2)N(Cc2ccccc2)C3=O)c1 | < 80 | 355 | > 10000 | –
16 | O=C1c2ccc(OS(=O)(=O)c3ccc(-c4ccc(Cl)cc4)cc3)cc2OC2(CCCCC2)N1Cc1ccccc1 | < 80 | – | – | –
17 | Cn1ccc(S(=O)(=O)Oc2ccc3c(c2)OC2(CCCCC2)N(Cc2ccc(C#N)cc2)C3=O)n1 | < 80 | 372 | > 10000 | –
18 | COc1cccc(S(=O)(=O)Oc2ccc3c(c2)OC2(CCCCC2)N(CCCCC#N)C3=O)c1 | < 80 | 776 | > 10000 | –
19 | N#Cc1ccc(S(=O)(=O)Oc2ccc3c(c2)OC2(CCCCC2)N(Cc2ccccc2)C3=O)cc1 | < 80 | 288 | > 10000 | –
20 | CC1(C)Oc2cc(OCc3ccc(OC(F)(F)F)cc3)ccc2C(=O)N1Cc1ccc(F)cc1 | < 80 | – | – | pEC50 [2]: inactive
21 | CCCn1c(C)c(C(=O)c2cccc3ccccc23)c2ccccc21 | – | – | – | Activity [19]: 233%; inhibition [20]: Active; Activity [21]: inactive; Activity [22]: Active
22 | COc1ccc(S(=O)(=O)Oc2ccc3c(c2)OC2(CCCCC2)N(Cc2ccccc2)C3=O)cc1 | < 80 | 1480 | > 10000 | –
23 | O=C1c2ccc(OS(=O)(=O)c3cccc([N+](=O)[O-])c3)cc2OC2(CCOCC2)N1Cc1ccccc1 | < 80 | 204 | > 10000 | –
24 | COc1cccc(S(=O)(=O)Oc2ccc3c(c2)OC2(CCCCC2)N(Cc2ccccc2)C3=O)c1 | < 80 | 417 | > 10000 | –
25 | CC1(C)NC(=O)c2ccc(OS(=O)(=O)c3cccc4ccccc34)cc2O1 | < 80 | – | – | –
26 | CN1C(=O)c2ccc(OS(=O)(=O)c3ccc(Oc4ccccc4)cc3)cc2OC1(C)C | < 80 | – | – | –
